The results in this text go back to ChEMBL document CHEMBL3259808, “Optimization of antitrypanosomatid agents: identification of nonmutagenic drug candidates with in vivo activity” (J Med Chem, 2014).

In data set [1] the test system is Salmonella typhimurium. Briefly: Mutagenic activity in Salmonella typhimurium TA98 at 0.04 to 4 ug/plate by Ames test. The class given is toxicity, organism-based. The following applies: salmonella enterica subsp. enterica serovar typhimurium. The procedure, abridged: (§1)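 Ames plate-incorporation assay with S. typhimurium TA98 in Vogel-Bonner E minimal glucose agar. Toxicity toward the bacteria was checked first. DMSO solutions were run in triplicate at five consecutive third-dilutions, starting at the highest non-toxic dose. Positive controls were 4-nitro-o-phenylenediamine (20.0 μg/plate) and 2-aminofluorene (10.0 μg/plate); DMSO was the negative control. Revertants were counted manually. A compound was called mutagenic when revertants were at least twice the negative control at two or more consecutive doses.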
(In general: The Ames test detects mutagens through reverse mutation in bacteria.)

The nature of data set [2]: Selectivity index, ratio of IC50 for African green monkey Vero cells to IC50 for Trypanosoma cruzi Sylvio X-10 amastigotes. The class given is toxicity, cell-based. The following applies: read-out: Ratio IC50. The procedure, abridged: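 VERO cytotoxicity: cells exposed 48 h at 37 °C, 5% CO2 to serial dilutions from a maximum of 2000 μM (DMSO stocks; DMSO <0.1% control); growth inhibition read by MTT at 570 nm. Amastigote IC50: Sylvio X-10-infected VERO cells, five doses, infected cells counted among 300 (Giemsa), quadruplicate, three experiments, sigmoidal fit. SI = IC50 VERO / IC50 amastigote.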

In data set [3] the test system is Trypanosoma cruzi. Nature of the data set: Antitrypanosomal activity against Trypanosoma cruzi Tulahuen 2 epimastigotes assessed as growth inhibition after 5 days. The class given is functional, organism-based. The following applies: Trypanosoma cruzi, Tulahuen 2, 120 h. The procedure, abridged: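 Epimastigotes were grown axenically at 28 °C in BHI-tryptose with 5% FBS and seeded from a 5–7 day culture at 1 × 10⁶ cells/mL. Drug from a DMSO stock was added (final DMSO ≤0.4%; the control contained 0.4% DMSO). Duplicates were run. A600 was read at day 5, and % inhibition was calculated relative to day-0 and control readings. IC50 = concentration that halves the absorbance ratio.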

The subject of data set [4] is Trypanosoma cruzi. Nature of the data set: Antitrypanosomal activity against Trypanosoma cruzi Sylvio X-10 amastigotes infected in African green monkey Vero cells assessed as eradication of amastigotes after 5 days by Giemsa staining-based assay. The class given is functional, organism-based. The following applies: Sylvio X-10, Vero, 120 h. The procedure, abridged: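 VERO cells in RPMI 1640 with 10% hiFCS were allowed to adhere for 24 h at 37 °C in 5% CO₂, then infected with tissue-derived trypomastigotes at 10:1. Free parasites were washed off after 24 h, and cultures were treated at five compound doses (text gives 72 h / 5 days). Cultures were methanol-fixed and Giemsa-stained, and infected cells were counted among 300. Quadruplicates were run in three independent experiments. IC50/IC90 were obtained by sigmoidal regression.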

Data set [5] concerns Salmonella typhimurium. Nature of the data set: Mutagenic activity in Salmonella typhimurium TA98 at 0.04 to 4 ug/plate by Ames test in presence of mouse liver S9 fraction. The class given is toxicity, organism-based. The following applies: salmonella enterica subsp. enterica serovar typhimurium. The method, boiled down: as §1
Data set [6] deals with Salmonella typhimurium. Nature of the data set: Mutagenic activity in Salmonella typhimurium TA98 at 0.005 to 0.4 ug/plate by Ames test in presence of mouse liver S9 fraction. The settings on record: salmonella enterica subsp. enterica serovar typhimurium. The class given is toxicity, organism-based. The method, boiled down:
(§2)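 Plate-incorporation Ames test on minimal glucose agar with 500 μL Aroclor-treated mouse liver S9 added. DMSO solutions were tested at five consecutive 3-fold dilutions from the highest non-toxic dose, in triplicate, with a DMSO negative control. Revertants were counted manually; a compound was scored mutagenic when revertants were at least twice the negative control for two or more consecutive doses.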

Data set [7] deals with Salmonella typhimurium. Briefly: Mutagenic activity in Salmonella typhimurium TA98 at 0.005 to 0.4 ug/plate by Ames test. The class given is toxicity, organism-based. The following applies: salmonella enterica subsp. enterica serovar typhimurium. The procedure, abridged:
(§3)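 Direct plate incubation on minimal glucose agar (Vogel-Bonner E). Compound toxicity to the bacteria was checked first. DMSO solutions were tested at five consecutive 3-fold dilutions, starting from the highest non-toxic dose, in triplicate, without metabolic activation. DMSO served as negative control. Revertants were counted manually; mutagenic = revertants at least double the negative control at two or more consecutive doses.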

A short description of data set [8]: Selectivity index, ratio of IC50 for human RBC to IC50 for Trypanosoma cruzi Tulahuen 2 epimastigotes. The method, boiled down:
(§4)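 Hemolysis: washed human erythrocytes (2% w/v in PBS) incubated 24 h at 37 °C with compound at final 50, 100 and 200 μM. Ten replicates per concentration. Hemoglobin release read at 405 nm against water lysis as 100%; amphotericin B 1.5 μM was the positive control. SI = IC50 red cells / parasite IC50 (Sylvio X-10 amastigotes or Tulahuen 2 epimastigotes).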

Data set [9] relates to Salmonella typhimurium. Briefly: Mutagenic activity in Salmonella typhimurium TA98 at 6 to 500 ug/plate by Ames test in presence of mouse liver S9 fraction. The class given is toxicity, organism-based. The settings on record: salmonella enterica subsp. enterica serovar typhimurium. The procedure, abridged: as §1
Data set [10] has as its system Salmonella typhimurium. Nature of the data set: Mutagenic activity in Salmonella typhimurium TA98 at 6 to 500 ug/plate by Ames test. The class given is toxicity, organism-based. The following applies: salmonella enterica subsp. enterica serovar typhimurium. The method, boiled down:
as §1

For data set [11], the system named is Trypanosoma cruzi. Nature of the data set: Antitrypanosomal activity against Trypanosoma cruzi Sylvio X-10 amastigotes infected in African green monkey Vero cells assessed as eradication of amastigotes after 72 hrs by Giemsa staining-based assay. The following applies: Sylvio X-10, Vero.
For data set [12], the system named is Salmonella typhimurium. Nature of the data set: Mutagenic activity in Salmonella typhimurium TA98 at 0.05 to 4 ug/plate by Ames test in presence of mouse liver S9 fraction. The class given is toxicity, organism-based. The following applies: salmonella enterica subsp. enterica serovar typhimurium. The method, boiled down:
as §1

Data set [13] deals with Salmonella typhimurium. Briefly: Mutagenic activity in Salmonella typhimurium TA98 at 0.05 to 4 ug/plate by Ames test. The class given is toxicity, organism-based. The settings on record: salmonella enterica subsp. enterica serovar typhimurium. The method, boiled down:
as §1

The test system of data set [14] is Salmonella typhimurium. Briefly: Mutagenic activity in Salmonella typhimurium TA98 at 0.02 to 2 ug/plate by Ames test in presence of mouse liver S9 fraction. The class given is toxicity, organism-based. The following applies: salmonella enterica subsp. enterica serovar typhimurium. The procedure, abridged:
as §2

A short description of data set [15]: Selectivity index, ratio of IC50 for human RBC to IC50 for Trypanosoma cruzi Sylvio X-10 amastigotes. The method, boiled down: as §4
Data set [16] concerns Salmonella typhimurium. Briefly: Mutagenic activity in Salmonella typhimurium TA98 at 0.02 to 2 ug/plate by Ames test. The class given is toxicity, organism-based. The following applies: salmonella enterica subsp. enterica serovar typhimurium. The method, boiled down:
as §3

The subject of data set [17] is Salmonella typhimurium. Nature of the data set: Mutagenic activity in Salmonella typhimurium TA98 at 3 to 250 ug/plate by Ames test in presence of mouse liver S9 fraction. The class given is toxicity, organism-based. The following applies: salmonella enterica subsp. enterica serovar typhimurium. The procedure, abridged:
as §1

Data set [18] relates to Salmonella typhimurium. Nature of the data set: Mutagenic activity in Salmonella typhimurium TA98 at 3 to 250 ug/plate by Ames test. The class given is toxicity, organism-based. The settings on record: salmonella enterica subsp. enterica serovar typhimurium. The method, boiled down: as §1

As a reminder, the IC50 is the concentration that inhibits the measured activity by half. As a reminder, the IC90 is the point of the concentration-response curve where the effect stands at 90%.

For `C=CCn1c(-c2ccc([N+](=O)[O-])cc2)cs\c1=N/N=C/C=C/c1ccc([N+](=O)[O-])s1`, the Activity entry in the data set with Salmonella typhimurium [1] and with Salmonella typhimurium [5] was “Toxic” each time. The selectivity ratio in data set [2] worked out at 13. Moreover, the IC50 is 3.3 µM in the data set with Trypanosoma cruzi [3] and 8.2 µM with Trypanosoma cruzi [4].
On to `C=CCn1c(C)cs/c1=N\N=C\c1ccc([N+](=O)[O-])s1`, for which the IC50 is 10 µM in the data set with Trypanosoma cruzi [3] and 10.5 µM in the data set on Trypanosoma cruzi [4]. In addition, the Activity result with Salmonella typhimurium [6] and with Salmonella typhimurium [7] was “Non-toxic” each time.
On to `S=C(N/N=C/c1cccs1)Nc1ccccc1`, for which the Ratio IC50 in data set [8] worked out at 21. The IC50 in the data set with Trypanosoma cruzi [3] came to 4.7 µM.
On to `C=CCn1c(C)csc1=N/N=C/c1ccc([N+](=O)[O-])s1`, for which the values for the IC50 with Trypanosoma cruzi [3] and with Trypanosoma cruzi [4] were 20 µM and 2.55 µM, respectively. Further, the Activity entry in the data set with Salmonella typhimurium [6] and in the data set with Salmonella typhimurium [7] was “Non-toxic” in each case.
Turning to `C=CCNC(=S)N/N=C/C=C/C=C/c1cccs1`, the Activity result with Salmonella typhimurium [9] and in the data set on Salmonella typhimurium [10] was “Non-toxic” in each case. For the same molecule, the IC50 was 0.6 µM in the data set on Trypanosoma cruzi [3] and > 25 µM in the data set with Trypanosoma cruzi [4]. In addition, the concentration for an effect of 90% (IC90) in the data set with Trypanosoma cruzi [11] is > 25 µM.
On to `C=CCNc1nnc(-c2ccc([N+](=O)[O-])s2)s1`, for which, in data set [2], the selectivity ratio was determined as 50. Moreover, the Activity entry with Salmonella typhimurium [12] and with Salmonella typhimurium [13] was “Non-toxic” each time. Further, the results for the IC50 with Trypanosoma cruzi [3] and in the data set on Trypanosoma cruzi [4] were 12 µM and 5 µM, respectively. For the same molecule, the 90% effect concentration (IC90) in the data set on Trypanosoma cruzi [11] turned out to be 15.9 µM.
For `C=CCN1C(=O)CS\C1=N/N=C/C=C/c1ccc([N+](=O)[O-])s1`, the selectivity ratio in data set [2] is 80. The values for the IC50 in the data set with Trypanosoma cruzi [3] and with Trypanosoma cruzi [4] were 1.3 µM and 2.8 µM, respectively. Moreover, the Activity result was “Non-toxic” in the data set with Salmonella typhimurium [14] and “Toxic” with Salmonella typhimurium [16]. In [15], the Ratio IC50 came to 28.
As to `C=CCNC(=S)N/N=C/C=C/c1ccc([N+](=O)[O-])s1`, the selectivity ratio in data set [2] was determined as 60. Besides, the IC50 stood at 1.2 µM in the data set with Trypanosoma cruzi [3] and 1.29 µM with Trypanosoma cruzi [4]. For the same molecule, in data set [15], the Ratio IC50 was found to be 82. Moreover, the Activity entry in the data set on Salmonella typhimurium [17] and in the data set with Salmonella typhimurium [18] was “Toxic” each time.
